# CCR6 antagonist = blocks CCL20-driven beta-arrestin recruitment at human CCR6 | CHO-K1 CCR6 PathHunter beta-arrestin, luminescence, CCL20-stimulated | 340,000 tested, 0.49% active | inhibition, % at 20 µM | AID 493098;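 active = compounds whose inhibition of the agonist-driven luminescence signal at 20 µM reaches about 50%, limit read from the data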;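 note: cells stimulated with CCL20 at 14 nM final; plate controls were DMSO with CCL20 for no effect and DMSO without agonist for full effect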
# B2AR ag = activates human beta-2 adrenergic receptor causing internalization; response, % (concentration not given with the values); AID 504454; Am2.2-beta2AR cells, FAP receptor internalization, flow cytometry; 340,000 tested, 0.43% active; P07550;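 active = response above a set limit, near 3 SD of response in nonfluorescent compounds, cut at about 42% in these data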
# Target sequence (P07550 whole entry, looked up): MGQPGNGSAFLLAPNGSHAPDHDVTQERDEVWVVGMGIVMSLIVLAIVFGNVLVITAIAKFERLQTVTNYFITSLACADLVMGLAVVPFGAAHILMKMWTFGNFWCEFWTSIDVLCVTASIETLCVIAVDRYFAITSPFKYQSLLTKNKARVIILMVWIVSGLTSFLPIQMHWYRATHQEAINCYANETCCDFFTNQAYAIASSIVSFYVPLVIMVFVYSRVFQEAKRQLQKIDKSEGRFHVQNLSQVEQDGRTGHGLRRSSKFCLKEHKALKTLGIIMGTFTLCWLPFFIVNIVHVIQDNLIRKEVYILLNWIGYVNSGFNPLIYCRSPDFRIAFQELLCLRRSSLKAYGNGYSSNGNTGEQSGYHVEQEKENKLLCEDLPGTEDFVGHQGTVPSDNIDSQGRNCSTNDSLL
# APJ antagonist = blocks the human apelin receptor APJ; CHO-K1 APJ beta-arrestin complementation, luminescence; inhibition, % at 20 µM; 330,000 tested, 0.32% active; AID 2521;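 active = inhibition above about 40% at 20 µM, limit read from the data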;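 note: cells challenged with 10 nM apelin-13 agonist together with compound; plate controls were apelin-13 plus DMSO wells for no effect and DMSO wells lacking apelin-13 for full effect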
# APJ agonist = APJ receptor agonism; 330,000 tested, 0.11% active; activation, % at 20 µM; AID 2520; CHO-K1 APJ PathHunter beta-arrestin, luminescence; 0% DMSO wells, 100% apelin; P35414;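 active = activation more than six SD over the plate average, tested at 20 µM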;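 note: 0% = DMSO alone and 100% = apelin-13 at 10 nM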
#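 Test system: CHO-K1 APJ beta-arrestin complementation cell line | Compound: Single test compound dose, 20 µM final, 1% DMSO | Incubation: Compound 90 min 25 °C, reagent 1 h | Measured by: beta-gal luminescence | Read-out basis: APJ–arrestin association signal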
# CXCR6 inh = blocks human CXCR6 beta-arrestin recruitment; O00574; CHO-K1 PathHunter CXCR6 beta-arrestin, luminescence; inhibition, % at 20 µM; 360,000 tested, 0.36% active; AID 602244; in the data active = inhibition above about 34%, passing the limit was not always enough;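 note: antagonist mode with CXCL16 agonist at 10 nM final; 0% = 10 nM CXCL16 with DMSO and 100% = unstimulated wells without agonist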
# PfG6PD inh = PfG6PD (Plasmodium falciparum) enzyme inhibition. PfGluPho enzyme, NADPH resazurin-diaphorase fluorescence. inhibition, % at 20 µM. AID 504690. 350,000 tested, 0.78% active;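 active = inhibition reaching at least a set limit at 20 µM in the primary screen, cut at about 59% in these data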;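 note: 0% = DMSO wells with substrate and 100% = DMSO wells lacking glucose-6-phosphate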
# PfGluPho conf = PfG6PD inhibition, single-dose confirmed | recombinant PfGluPho, NADPH-diaphorase-resazurin fluorescence | shares compounds with PfG6PD inh | 2,400 tested, 34% active | inhibition, % at 20 µM;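 active = inhibition of at least 50% at 20 µM in any single replicate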;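 note: 0% = DMSO with substrate and 100% = DMSO lacking glucose-6-phosphate substrate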
# Diaphorase 10uM = diaphorase inhibition or oxidation at 10 uM NADPH. shares compounds with PfG6PD inh. diaphorase-coupled resazurin reduction, fluorescence, NADPH 10 uM. inhibition, % at 20 µM. 820 tested, 39% active;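 active = average inhibition reaching 50% or more with the compound at 20 µM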;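 note: resorufin red fluorescence formed as diaphorase reduces resazurin using NADPH; 0% = DMSO with enzyme and 100% = DMSO without enzyme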
# Diaphorase 30uM = inhibits diaphorase or oxidizes, flagging false PfG6PD hits. shares compounds with PfG6PD inh. Diaphorase/resazurin coupled assay, resorufin fluorescence, 30 uM NADPH. inhibition, % at 20 µM. 820 tested, 29% active;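 active = inhibition averaging 50% or more, tested at 20 µM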;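 note: 0% = DMSO with enzyme and 100% = DMSO wells lacking diaphorase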
# An asterisk follows results filed as active; / = no result given. This is a sample that favours compounds with a hit; in the whole collection about 1.7% have one here.
SMILES,CCR6 antagonist,B2AR ag,APJ antagonist,APJ agonist,CXCR6 inh,PfG6PD inh,PfGluPho conf,others
Cc1cc(C(=O)CSc2nnc(-c3ccco3)o2)c(C)n1Cc1ccco1,16,-14,5,0,-1,18,/,
CCc1cccc(CC)c1NC(=O)C1CSC2(C)CCC(=O)N12 (stereo unspecified),-4,14,19,-5,5,4,/,
O=S(=O)(c1ccccc1)N1N=C(c2ccc(Cl)cc2)CC1c1ccco1 (stereo unspecified),23,21,19,-9,-4,13,/,
c1csc(-c2nn3c(C4COc5ccccc5O4)nnc3s2)c1 (stereo unspecified),2,-6,2,-2,-2,59*,9,
CSc1ccc(CNC(=O)C2CCC(=O)N(Cc3cccc(F)c3)C2)cc1 (stereo unspecified),2,-7,-3,-3,1,-14,/,
Cc1cccc(C)c1NC(=O)CN(C1CCCCC1)S(C)(=O)=O,13,9,-14,0,4,-5,/,
COc1ccc(/C=C/c2nc3ccccc3n2Cc2ccc(OC)c(OC)c2)cc1,20,-10,11,-4,8,66*,49*,Diaphorase 10uM=43;Diaphorase 30uM=30
CN(C)S(=O)(=O)c1ccc(Cl)c(NC(=O)C2CCN(S(=O)(=O)c3cccs3)CC2)c1,7,1,1,1,-11,60*,31,
CCC(CO)[n+]1c(C)cc(/C=C2\Sc3ccccc3N2Cc2ccccc2)cc1C (stereo unspecified),15,-389,/,/,-6,74*,54*,Diaphorase 10uM=24;Diaphorase 30uM=31
CCCCCCCC(=O)Nc1ccc(C(=O)N/N=C/c2cccc([N+](=O)[O-])c2)cc1,-5,-5,-4,-3,10,-14,/,
COC(=O)[C@@]1(Sc2ccc(OC)cc2)CC(=O)N[C@@H]1c1ccccc1,/,/,/,/,-8,/,/,
Cc1ccc(S(=O)(=O)Nc2cc(Cl)ccc2-n2cncn2)cc1,-11,5,4,0,-9,-8,/,
COc1ccc(OC)c(NC(=O)Cn2nc(C)c3ccccc3c2=O)c1,16,-4,-14,-2,0,-13,/,
C[C@H](CO)N1C[C@H](C)[C@@H](CN(C)S(=O)(=O)c2ccc(F)cc2)Oc2ccc(NC(=O)NC3CCCCC3)cc2C1=O,-7,0,10,-1,-2,23,/,
O=C(O)COn1c(-c2ccc(Cl)cc2)nc2ccc(Cl)cc21,0,0,-4,1,-2,60*,36,
COc1ccnc2c1c(=O)n(Cc1ccc(F)cc1)c(=O)n2C,15,-1,-26,-4,4,-12,/,
COCc1ccc(C(=O)NC2CCSc3ccccc32)cc1 (stereo unspecified),5,2,3,-4,-4,-8,/,
CCCCn1c(N)c(N(CCC(C)C)C(=O)CSc2nncn2-c2ccccc2)c(=O)[nH]c1=O,5,-8,2,0,-7,2,/,
COc1c2ccoc2c(OCC=C(C)C)c2oc(=O)ccc12,10,-10,-15,5,-13,68*,54*,Diaphorase 10uM=18;Diaphorase 30uM=29
O=C(O)c1ccccc1N=Cc1c(O)n(-c2nccs2)c(=O)c2ccccc12,-1,-1,1,3,3,11,/,
COc1ccccc1/C=N/NC(=O)CNC(=O)c1ccccc1,8,2,14,-3,2,-9,/,
CCN(CC)C(=O)CSc1nc2c(sc(=S)n2-c2ccccc2)c(=O)n1-c1ccc(OC)cc1OC,11,3,2,-2,2,79*,39,
COCCCn1cc(CN2CC(N3CCN(C)CC3)CS2(=O)=O)nn1 (stereo unspecified),/,/,/,/,-6,/,/,
Nc1nc2ccc(S(=O)(=O)N3CCCCC3)cc2s1,10,7,-34,7,-9,65*,40,
Cc1ccc(-c2c(C(=O)N/N=C/c3sccc3C)nnn2-c2nonc2N)cc1,5,-9,18,-3,10,88*,45,
CCc1c(C(=O)Nc2ccccc2)c(C)[nH]c(=S)c1C#N,1,-6,8,-4,8,59*,54*,Diaphorase 10uM=-29;Diaphorase 30uM=-20
Cc1[nH]c2c(C)cccc2c(=O)c1CN1CCCCCC1,-1,-3,21,-2,5,15,/,

# From PubChem BioAssay
